Calls of active or inactive are those of the source. The rule behind the calls is not given here.
Tests used:
[1] = target: T1, Glucagon receptor (Homo sapiens, UniProt P47871); experiment: Displacement of [125I]-glucagon from human glucagon receptor expressed in CHO cells after 4 to 12 hrs by scintillation proximity assay; assay type: cell-based
Outline: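 Scintillation proximity assay on membranes from CHO cells expressing hGCGR, measuring inhibition of ¹²⁵I-labelled glucagon binding. IC50 reported as the average rounded to two significant figures, with standard error of the mean when more than one measurement was made.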

[2] = target: T1, Glucagon receptor; experiment: Antagonist activity at human glucagon receptor expressed in CHO cells assessed as inhibition of forskolin/glucagon-induced cAMP production preincubated for 30 mins before glucagon challenge measured after 30 mins using [125I]-cAMP by liquid scintillation counting; assay type: functional, cell-based
Outline: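 Glucagon-induced cAMP production measured in CHO cells transfected with hGCGR. IC50 reported as the average rounded to two significant figures, with SEM when measured more than once.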

[3] = Plasma clearance in rat at 1 mg/kg, iv and 2 mg/kg, po; assay type: ADME, organism-based
Outline: (§1)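 Rat PK with dosing at 1 mg/kg IV and 2 mg/kg PO, vehicle DMSO/water/PEG400 15:35:55. Parameters were plasma clearance, Vd, t1/2, dose-normalised PO AUC and Cmax, and %F.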

[4] = Volume of distribution in rat at 1 mg/kg, iv and 2 mg/kg, po; assay type: ADME, organism-based; conditions: in vivo; outline: as §1
[5] = Half life in rat at 1 mg/kg, iv and 2 mg/kg, po; assay type: ADME, organism-based; conditions: in vivo; outline: as §1
[6] = tested on: Rattus norvegicus; experiment: Dose normalised AUC in rat at 2 mg/kg, po; assay type: ADME, organism-based; design: dose 2 mg/kg, route oral; conditions: in vivo; outline: as §1
[7] = tested on: Rattus norvegicus; experiment: Dose normalised Cmax in rat at 1 mg/kg, iv and 2 mg/kg, po; assay type: ADME, organism-based; conditions: in vivo; outline: as §1
[8] = Oral bioavailability in rat at 2 mg/kg; assay type: ADME, organism-based; conditions: in vivo; outline: as §1
[9] = Plasma clearance in dog at 0.5 mg/kg, iv and 2 mg/kg, po; assay type: ADME, organism-based, Canis lupus familiaris
[10] = Volume of distribution in dog at 0.5 mg/kg, iv and 2 mg/kg, po; assay type: ADME, organism-based, Canis lupus familiaris; conditions: in vivo
[11] = Half life in dog at 0.5 mg/kg, iv and 2 mg/kg, po; assay type: ADME, organism-based, Canis lupus familiaris; conditions: in vivo
[12] = tested on: Canis familiaris; experiment: Dose normalised AUC in dog at 2 mg/kg, po; assay type: ADME, organism-based, Canis lupus familiaris; design: dose 2 mg/kg, route oral; conditions: in vivo
[13] = tested on: Canis familiaris; experiment: Dose normalised Cmax in dog at 0.5 mg/kg, iv and 2 mg/kg, po; assay type: ADME, organism-based, Canis lupus familiaris; conditions: in vivo
[14] = Oral bioavailability in dog at 2 mg/kg; assay type: ADME, organism-based, Canis lupus familiaris; conditions: in vivo
[15] = target: Glucagon-like peptide 1 receptor (Homo sapiens, UniProt P43220); experiment: Antagonist activity at human GLP1 receptor assessed as inhibition of cAMP production; assay type: functional
[16] = target: T2, Gastric inhibitory polypeptide receptor (Homo sapiens, UniProt P48546); experiment: Antagonist activity at human GIP receptor assessed as inhibition of cAMP production; assay type: functional
T2 sequence (P48546 whole entry): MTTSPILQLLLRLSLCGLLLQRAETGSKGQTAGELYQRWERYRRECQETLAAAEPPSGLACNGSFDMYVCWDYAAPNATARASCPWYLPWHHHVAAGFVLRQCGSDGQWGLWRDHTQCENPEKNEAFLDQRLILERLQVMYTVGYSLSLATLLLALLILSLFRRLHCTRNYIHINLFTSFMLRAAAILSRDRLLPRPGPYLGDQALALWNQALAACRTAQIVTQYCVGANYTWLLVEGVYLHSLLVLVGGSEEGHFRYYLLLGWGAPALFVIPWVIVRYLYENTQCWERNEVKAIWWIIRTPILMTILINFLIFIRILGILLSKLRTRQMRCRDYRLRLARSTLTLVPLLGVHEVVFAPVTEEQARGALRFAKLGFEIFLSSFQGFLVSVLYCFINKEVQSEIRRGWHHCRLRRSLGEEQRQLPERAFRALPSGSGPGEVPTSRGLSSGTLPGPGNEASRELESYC

[17] = target: Cytochrome P450 3A4 (Homo sapiens, UniProt P08684); experiment: Inhibition of CYP3A4; assay type: ADME
[18] = target: Cytochrome P450 2C9 (Homo sapiens, UniProt P11712); experiment: Inhibition of CYP2C9; assay type: ADME
[19] = target: Cytochrome P450 2D6 (Homo sapiens, UniProt P10635); experiment: Inhibition of CYP2D6; assay type: ADME
[20] = tested on: Mus musculus; experiment: Antidiabetic activity in human glucagon receptor transgenic mouse assessed as inhibition of glucagon-induced glucose excursion at 3 mg/kg, po administered 60 mins after glucagon challenge by glucometry; assay type: functional, organism-based; design: dose 3 mg/kg; conditions: in the assay text read “60 mins before glucagon challenge” for “60 mins after glucagon challenge”
Outline: (§2)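 Oral dosing to mice expressing human glucagon receptor, followed 60 min later by IP glucagon injection. Read-out was the glucagon-induced blood glucose excursion.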

[21] = tested on: Mus musculus; experiment: Antidiabetic activity in human glucagon receptor transgenic mouse assessed as inhibition of glucagon-induced glucose excursion at 10 mg/kg, po administered 60 mins after glucagon challenge by glucometry; assay type: functional, organism-based; design: dose 10 mg/kg; conditions: in the assay text read “60 mins before glucagon challenge” for “60 mins after glucagon challenge”; outline: as §2
[22] = tested on: Mus musculus; experiment: Antidiabetic activity in human glucagon receptor transgenic mouse assessed as inhibition of glucagon-induced glucose excursion at 30 mg/kg, po administered 60 mins after glucagon challenge by glucometry; assay type: functional, organism-based; design: dose 30 mg/kg; conditions: in the assay text read “60 mins before glucagon challenge” for “60 mins after glucagon challenge”; outline: as §2
[23] = tested on: Mus musculus; experiment: Antidiabetic activity in human glucagon receptor transgenic ob/ob mouse hyperglycemic model assessed as reduction in ambient glucose level at 1 mg/kg, po over 6 hrs period; assay type: functional, organism-based; design: dose 1 mg/kg
Outline: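 Model was transgenic ob/ob/hGCGR diabetic mice. Ambient glucose was followed over 6 h after a single oral dose.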

[24] = Chemical stability of the compound in 1:1 mixtures of dioxane and buffered solutions at pH 2 to pH 10 assessed as racemization at 40 degree celsius after 24 hrs by chiral HPLC analysis; assay type: physicochemical; conditions: buffer, pH 2, 24 h
[25] = tested on: Liver microsomes; experiment: Stability of the compound in human liver microsomes assessed as racemization at 10 uM after 60 mins by chiral HPLC analysis; assay type: ADME, Microsome; conditions: 1 h
[26] = tested on: Liver microsomes; experiment: Protein binding in human liver microsomes at 10 uM after 60 mins; assay type: ADME, Microsome; conditions: 1 h
Outline: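 Tritium-labelled analog incubated with human and rat liver microsomes for 60 min at 37 °C, then irreversible protein binding measured.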

[27] = tested on: Rattus norvegicus; experiment: Stability of the compound in bile duct cannulated rat assessed as racemization at 2 mg/kg, iv by chiral HPLC analysis; assay type: ADME, organism-based; design: dose 2 mg/kg, route intravenous; conditions: in vivo
Outline: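 Radiolabelled compound given IV at 2 mg/kg to bile-duct-cannulated rats. Excreted parent compound analysed by chiral HPLC for racemization.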

[28] = tested on: Plasma; experiment: Protein binding in Sprague-Dawley rat plasma at 20 mg/kg, po after 2 to 24 hrs; assay type: ADME, organism-based; design: dose 20 mg/kg, route oral; conditions: in vivo
Outline: (§3)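 Radiolabelled analog given orally at 20 mg/kg to Sprague-Dawley rats. Irreversible binding to plasma and liver proteins measured at 2, 6 and 24 h post dose.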

[29] = tested on: Liver; experiment: Protein binding in Sprague-Dawley rat liver at 20 mg/kg, po after 2 to 24 hrs; assay type: ADME, organism-based; design: dose 20 mg/kg, route oral; conditions: in vivo; outline: as §3
[30] = tested on: Rattus norvegicus; experiment: Toxicity in rat assessed as tolerability at 100 mg/kg/day after 8 days; assay type: organism-based; conditions: in vivo, 192 h

T1 sequence (P47871 whole entry): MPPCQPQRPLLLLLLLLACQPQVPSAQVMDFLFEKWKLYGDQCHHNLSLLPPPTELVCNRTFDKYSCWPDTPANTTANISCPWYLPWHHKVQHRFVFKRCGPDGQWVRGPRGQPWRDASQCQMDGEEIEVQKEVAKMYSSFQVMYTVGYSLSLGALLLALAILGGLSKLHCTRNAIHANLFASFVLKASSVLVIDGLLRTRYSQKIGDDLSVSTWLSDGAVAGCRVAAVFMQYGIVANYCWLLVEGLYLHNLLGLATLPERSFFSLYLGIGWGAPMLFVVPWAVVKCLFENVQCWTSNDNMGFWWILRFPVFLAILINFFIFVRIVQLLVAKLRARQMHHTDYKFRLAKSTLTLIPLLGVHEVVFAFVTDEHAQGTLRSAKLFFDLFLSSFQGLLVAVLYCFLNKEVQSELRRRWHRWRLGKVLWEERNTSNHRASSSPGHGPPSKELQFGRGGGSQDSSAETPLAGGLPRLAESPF
Cytochrome P450 2C9, sequence (P11712 whole entry): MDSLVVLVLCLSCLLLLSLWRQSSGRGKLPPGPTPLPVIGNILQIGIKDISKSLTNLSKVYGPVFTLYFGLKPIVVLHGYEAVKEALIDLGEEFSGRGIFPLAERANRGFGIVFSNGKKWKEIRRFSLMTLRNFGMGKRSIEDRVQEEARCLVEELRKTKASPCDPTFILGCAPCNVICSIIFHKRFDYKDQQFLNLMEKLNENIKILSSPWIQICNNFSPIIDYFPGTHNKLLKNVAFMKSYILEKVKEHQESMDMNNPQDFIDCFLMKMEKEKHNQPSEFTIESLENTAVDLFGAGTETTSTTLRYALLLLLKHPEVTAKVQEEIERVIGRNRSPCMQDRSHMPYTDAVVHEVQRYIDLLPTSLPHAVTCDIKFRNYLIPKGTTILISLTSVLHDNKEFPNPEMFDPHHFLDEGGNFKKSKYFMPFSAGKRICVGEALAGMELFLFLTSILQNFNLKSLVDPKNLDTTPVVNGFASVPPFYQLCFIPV
Cytochrome P450 3A4, sequence (P08684 whole entry): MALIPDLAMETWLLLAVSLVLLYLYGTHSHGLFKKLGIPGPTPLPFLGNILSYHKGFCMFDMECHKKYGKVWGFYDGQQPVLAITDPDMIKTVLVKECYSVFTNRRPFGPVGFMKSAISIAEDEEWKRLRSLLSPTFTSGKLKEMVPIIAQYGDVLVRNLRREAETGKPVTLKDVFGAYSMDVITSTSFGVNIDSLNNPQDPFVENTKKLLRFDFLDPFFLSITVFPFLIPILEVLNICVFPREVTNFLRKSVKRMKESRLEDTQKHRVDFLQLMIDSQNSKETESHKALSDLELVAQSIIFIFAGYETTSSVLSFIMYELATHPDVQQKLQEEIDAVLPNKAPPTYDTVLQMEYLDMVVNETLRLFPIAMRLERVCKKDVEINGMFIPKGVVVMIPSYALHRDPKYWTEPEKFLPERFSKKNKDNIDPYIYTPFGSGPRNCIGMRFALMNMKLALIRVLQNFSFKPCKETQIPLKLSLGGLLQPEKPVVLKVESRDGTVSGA
Glucagon-like peptide 1 receptor, sequence (P43220 whole entry): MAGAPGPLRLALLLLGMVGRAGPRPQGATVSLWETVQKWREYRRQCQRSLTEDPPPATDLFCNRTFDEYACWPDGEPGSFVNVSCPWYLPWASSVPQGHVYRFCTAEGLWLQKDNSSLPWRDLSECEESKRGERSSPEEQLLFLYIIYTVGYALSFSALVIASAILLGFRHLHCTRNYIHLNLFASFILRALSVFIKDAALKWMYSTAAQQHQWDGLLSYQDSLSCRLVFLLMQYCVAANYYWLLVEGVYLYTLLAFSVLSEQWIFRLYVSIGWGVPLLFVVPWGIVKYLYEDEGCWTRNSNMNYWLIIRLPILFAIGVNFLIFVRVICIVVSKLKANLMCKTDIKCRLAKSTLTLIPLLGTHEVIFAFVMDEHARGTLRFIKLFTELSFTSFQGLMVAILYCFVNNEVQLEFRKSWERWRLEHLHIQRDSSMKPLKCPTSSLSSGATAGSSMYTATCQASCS
Cytochrome P450 2D6, sequence (P10635 whole entry): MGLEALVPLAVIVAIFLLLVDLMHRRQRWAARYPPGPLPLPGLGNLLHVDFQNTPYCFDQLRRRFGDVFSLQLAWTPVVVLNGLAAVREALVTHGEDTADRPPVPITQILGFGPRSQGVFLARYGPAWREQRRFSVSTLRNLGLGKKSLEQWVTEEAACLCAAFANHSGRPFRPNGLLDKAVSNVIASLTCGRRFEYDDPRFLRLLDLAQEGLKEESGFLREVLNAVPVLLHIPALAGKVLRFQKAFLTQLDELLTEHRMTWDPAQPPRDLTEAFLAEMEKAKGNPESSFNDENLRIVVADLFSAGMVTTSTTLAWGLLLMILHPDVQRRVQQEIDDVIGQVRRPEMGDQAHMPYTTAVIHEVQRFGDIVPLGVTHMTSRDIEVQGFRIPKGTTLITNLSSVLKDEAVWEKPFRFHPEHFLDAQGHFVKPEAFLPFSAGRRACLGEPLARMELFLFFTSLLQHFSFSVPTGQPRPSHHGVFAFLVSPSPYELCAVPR

Work on `CCCCC[C@@H](Cc1ccc(C(=O)NCCC(=O)O)cc1)C(=O)c1cc2cc(Cl)ccc2n1-c1cccc(C(F)(F)F)c1` yielded an IC50 [1] of 10 nM, an IC50 [2] of 12 nM and a clearance [3] of 6.8 mL/min/kg. For the same compound, the Vd [4] was 0.98 L/kg, the half-life [5] was 1.9 h and the AUC/dose [6] was 1.46 µM·h. It also gave a Cmax/dose [7] of 330 nM, a bioavailability [8] of 33% and a clearance [9] of 3.8 mL/min/kg. The Vd [10] was 0.32 L/kg, the half-life [11] was 2.7 h and the AUC/dose [12] was 4.2 µM·h. The Cmax/dose [13] was 840 nM, the bioavailability [14] was 60% and the IC50 [15] was over 10000 nM. For the same compound, the IC50 [16] was 1400 nM, the IC50 [17] was over 11000 nM and the IC50 [18] was over 11000 nM. For the same compound, the IC50 [19] was over 11000 nM, the Activity [20] was “Active” and the Activity [21] was “Active”. For the same compound, the Activity [22] was “Active”, the Activity [23] was “Active” and the Stability [24] was “Stable”. The Stability [25] was “Stable”, the PB [26] was “Not Active” and the Stability [27] was “Stable”. For the same compound, the PPB [28] was “Not Active”, the PB [29] was “Not Active” and the Activity [30] was “Non-toxic”.

Source: ChEMBL document CHEMBL1921704, “Discovery of N-aryl-2-acylindole human glucagon receptor antagonists” (Bioorg Med Chem Lett, 2011)
